For one data set, the system named is Splenocyte. Put plainly: Immunomodulatory activity in BALB/c mouse splenocytes assessed as inhibition of concanavalin A-induced lymphocyte proliferation by measuring [methyl-3H]-thymidine uptake at 50 uM after 48 hrs. The data set is classed as functional. Summed up: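 BALB/c splenocytes (5×10⁶ cells/well) in DMEM, triplicate, with concanavalin A (2 μg mL⁻¹) ± compound 48 h at 37 °C, 5% CO₂, then 1 μCi [methyl-³H]thymidine for 12 h; inhibition from thymidine uptake relative to control; dexamethasone positive control.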

The nature of data set [1]: Cytotoxicity against mouse J774 macrophages after 72 hrs by Alamar Blue assay. The data set is classed as cell-based.
Data set [2] relates to Mus musculus. Put plainly: Acute toxicity in Swiss mouse assessed as occurence of irritability at 2000 mg/kg, po after 1 hr. The format is organism-based. The conditions noted are these: in vivo. The essentials:
(§1)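 Fixed-dose stepwise procedure following OECD acute oral toxicity guidelines; groups of 3 Swiss Mus musculus mice (20–35 g) dosed orally at 2000 mg kg⁻¹ and observed for clinical signs of pain, suffering and impending death. Test run in duplicate. Animals kept at 22 ± 3 °C, 12 h light/dark, free food and water.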

For data set [3], the system named is Mus musculus. Put plainly: Acute toxicity in Swiss mouse assessed as occurence of ptosis at 2000 mg/kg, po after 1 hr. The data set is classed as organism-based. The following applies: in vivo. The essentials: as §1
Data set [4] deals with Mus musculus. Nature of the data set: Acute toxicity in Swiss mouse assessed as effect on blood cell levels at 2000 mg/kg, po (reference value: 13.0 +/- 0.9 10^6/mm3). The data set is classed as organism-based. The conditions noted are these: in vivo.
Data set [5] concerns Mus musculus. Put plainly: Acute toxicity in Swiss mouse assessed as effect on hemoglobin levels at 2000 mg/kg, po (reference value: 14.5 +/- 0.6 g/dl). The format is organism-based. The conditions noted are these: in vivo.
The subject of data set [6] is Mus musculus. Nature of the data set: Acute toxicity in Swiss mouse assessed as effect on hematocrit levels at 2000 mg/kg, po (reference value: 74.7 +/- 6.05%). The conditions noted are these: in vivo. The data set is classed as organism-based.
Data set [7] concerns Mus musculus. Put plainly: Acute toxicity in Swiss mouse assessed as effect on mean corpuscular volume at 2000 mg/kg, po (reference value: 57.3 +/- 3.01 […]). The format is organism-based. The conditions noted are these: in vivo.
Data set [8] deals with Mus musculus. Put plainly: Acute toxicity in Swiss mouse assessed as effect on mean corpuscular hemoglobin level at 2000 mg/kg, po (reference value: 11.16 +/- 0.53 pg). The data set is classed as organism-based. The following applies: in vivo.
In data set [9] the test system is Mus musculus. Put plainly: Acute toxicity in Swiss mouse assessed as effect on mean corpuscular hemoglobin concentration level at 2000 mg/kg, po (reference value: 19.5 +/- 0.94%). The data set is classed as organism-based. The conditions noted are these: in vivo.
Data set [10] has as its system Mus musculus. Put plainly: Acute toxicity in Swiss mouse assessed as effect on leukocyte level at 2000 mg/kg, po (reference value: 10.8 +/- 6.25 10^3/mm3). The format is organism-based. The following applies: in vivo.
In data set [11] the test system is Mus musculus. Put plainly: Acute toxicity in Swiss mouse assessed as mortality at 2000 mg/kg, po. The format is organism-based. The conditions noted are these: in vivo. The essentials: as §1
For data set [12], the system named is Mus musculus. Nature of the data set: Antiinflammatory activity in carrageenan-induced Swiss mouse assessed as inhibition of paw edema at 30 mg/kg, po pretreated for 1 hr followed by carrageenan challenge measured after 6 hrs by plethysmometric method. The data set is classed as functional.
The test system of data set [13] is Mus musculus. Nature of the data set: Antiinflammatory activity in carrageenan-induced Swiss mouse assessed as inhibition of paw edema at 60 mg/kg, po pretreated for 1 hr followed by carrageenan challenge measured after 6 hrs by plethysmometric method. The data set is classed as functional.
The subject of data set [14] is Mus musculus. Put plainly: Antiinflammatory activity in carrageenan-induced Swiss mouse assessed as paw volume at 60 mg/kg, po pretreated for 1 hr followed by carrageenan challenge measured after 1 hr by plethysmometric method (reference value: 59.39 +/- 10.59 […]). The data set is classed as functional.
Data set [15] deals with T1, Prostaglandin G/H synthase 1 (Ovis aries, UniProt P05979).
T1 sequence (P05979 whole entry): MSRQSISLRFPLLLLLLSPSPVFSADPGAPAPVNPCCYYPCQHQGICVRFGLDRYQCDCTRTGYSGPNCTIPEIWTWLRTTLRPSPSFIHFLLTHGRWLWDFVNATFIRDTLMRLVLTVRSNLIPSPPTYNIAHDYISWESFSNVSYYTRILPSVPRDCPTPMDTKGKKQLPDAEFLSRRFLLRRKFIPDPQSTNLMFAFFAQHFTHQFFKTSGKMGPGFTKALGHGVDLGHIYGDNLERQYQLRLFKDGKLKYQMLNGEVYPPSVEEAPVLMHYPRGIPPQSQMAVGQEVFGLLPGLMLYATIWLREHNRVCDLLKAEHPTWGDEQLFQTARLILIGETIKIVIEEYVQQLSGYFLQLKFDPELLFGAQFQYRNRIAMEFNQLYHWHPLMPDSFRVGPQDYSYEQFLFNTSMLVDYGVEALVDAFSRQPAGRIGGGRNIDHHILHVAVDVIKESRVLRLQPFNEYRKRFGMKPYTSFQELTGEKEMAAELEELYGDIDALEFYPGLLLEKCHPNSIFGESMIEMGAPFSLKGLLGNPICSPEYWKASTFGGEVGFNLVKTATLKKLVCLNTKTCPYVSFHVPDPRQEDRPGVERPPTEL
Put plainly: Inhibition of ovine COX-1 using arachidonic acid as substrate preincubated for 5 mins followed by substrate addition measured after 1 hr.

For data set [16], the target named is T2, Prostaglandin G/H synthase 2 (Homo sapiens, UniProt P35354).
T2 sequence (P35354 whole entry): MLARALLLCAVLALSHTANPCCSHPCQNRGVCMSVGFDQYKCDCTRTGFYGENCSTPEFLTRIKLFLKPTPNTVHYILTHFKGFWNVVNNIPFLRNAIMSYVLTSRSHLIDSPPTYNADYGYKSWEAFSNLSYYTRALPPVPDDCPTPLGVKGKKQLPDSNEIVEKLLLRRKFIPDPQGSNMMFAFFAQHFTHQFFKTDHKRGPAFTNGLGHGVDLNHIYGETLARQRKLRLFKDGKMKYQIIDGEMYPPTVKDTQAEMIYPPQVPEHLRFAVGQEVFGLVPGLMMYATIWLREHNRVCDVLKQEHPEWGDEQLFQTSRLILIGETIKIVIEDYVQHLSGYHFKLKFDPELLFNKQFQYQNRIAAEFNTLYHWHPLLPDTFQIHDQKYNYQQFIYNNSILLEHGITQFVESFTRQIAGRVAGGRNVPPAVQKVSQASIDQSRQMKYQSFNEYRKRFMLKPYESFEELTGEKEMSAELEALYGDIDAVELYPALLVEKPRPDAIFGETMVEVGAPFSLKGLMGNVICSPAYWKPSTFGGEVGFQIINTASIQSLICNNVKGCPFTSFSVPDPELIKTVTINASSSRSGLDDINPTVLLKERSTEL
Put plainly: Inhibition of recombinant N-terminal His6-tagged human COX-2 expressed in Baculovirus infected Sf21 cells using arachidonic acid as substrate preincubated for 5 mins followed by substrate addition measured after 1 hr. The format is cell-based.

The nature of data set [17]: Selectivity index, ratio of IC50 for ovine COX-1 to IC50 for recombinant N-terminal His6-tagged human COX-2. The essentials: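 COX-1 or COX-2 in 100 mM Tris-HCl pH 8.0 with hematin, compound (in DMSO, 1.5–100 μM) preincubated 5 min at room temperature; started with arachidonic acid plus TMPD, absorbance at 610 nm after 1 h; triplicate; IC50 calculated, selectivity index from COX-1 and COX-2 IC50s.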

We go through 6 molecules from ChEMBL document CHEMBL4270658, “Synthesis, in vitro and in vivo biological evaluation, COX-1/2 inhibition and molecular docking study of indole-N-acylhydrazone derivatives” (Bioorg Med Chem, 2018).

With `N#CCC(=O)N/N=C/c1c[nH]c2ccc(C#N)cc12`, the inhibition (in general, the change of the read-out against control, counted positive when it falls) at 50 µM in the data set with Splenocyte was 25.7%. For the same molecule, the CC50 (commonly the concentration giving 50% cytotoxicity) at 72 h in [1] was determined as 69.4 µM.

With `N#CCC(=O)N/N=C/c1c[nH]c2ccc(Br)cc12`, the inhibition at 50 µM in the data set on Splenocyte stood at 62.7%. In addition, the CC50 at 72 h in data set [1] was 144 µM. Besides, the Activity entry in the data set with Mus musculus [2] was “Non-Toxic”; with Mus musculus [3], “Non-Toxic”; in the data set with Mus musculus [4], 8.4 ×10⁶ /mm3; with Mus musculus [5], 14.1 g/dL; with Mus musculus [6], 57.6%; in the data set with Mus musculus [7] it was 53.6 fL. Further, the Activity is 16.8 pg in the data set with Mus musculus [8]; 32.9% in the data set with Mus musculus [9]; 5.9 ×10³ /mm3 with Mus musculus [10]; “Non-Toxic” in the data set on Mus musculus [11]; 48.33 mL with Mus musculus [14]. In addition, the inhibition in vivo (as a rule, the percentage by which the read-out fell short of the control) at 30 mg/kg with Mus musculus [12] was determined as 61.8%. Besides, the inhibition in vivo at 60 mg/kg in the data set on Mus musculus [13] is 66.3%. Moreover, the IC50 (commonly the concentration that inhibits the measured activity by half) is 0.18 µM in [15] and 0.25 µM in [16]. The Ratio IC50 in data set [17] came to 0.72.

`COc1ccc2[nH]cc(/C=N/NC(=O)CC#N)c2c1`: in the data set on Splenocyte, the inhibition at 50 µM worked out at 43.7%. Further, in data set [1], the half-maximal cytotoxic concentration (CC50) at 72 h turned out to be 101 µM.

For `N#CCC(=O)N/N=C/c1c[nH]c2ncccc12`, the inhibition at 50 µM in the data set on Splenocyte worked out at 52.4%. In data set [1], this molecule displayed a CC50 at 72 h of 107 µM.

As to `N#CCC(=O)N/N=C/c1c[nH]c2cccc([N+](=O)[O-])c12`, the inhibition at 50 µM in the data set with Splenocyte is 31%. Besides, it took 66 µM to reach half-maximal cytotoxicity in data set [1] (CC50 at 72 h).

In the case of `Cc1ccc2[nH]cc(/C=N/NC(=O)CC#N)c2c1`, in the data set on Splenocyte, the inhibition at 50 µM came to 15.4%. In addition, the CC50 at 72 h in [1] was 200 µM.
